The text below walks through data of ChEMBL document CHEMBL2401636, “Investigation of the noncovalent binding mode of covalent proteasome inhibitors around the transition state by combined use of cyclopropylic strain-based conformational restriction and computational modeling” (J Med Chem, 2013).

The subject of one data set is KB. The data set is described as follows: Cytotoxicity against human KB cells after 72 hrs. Type of data set: functional, cell-based.
The nature of data set [1]: Inhibition of chymotrypsin-like activity of human 20S proteasome using succinyl-Leu-Leu-Val-Tyr-4-methylcoumaryl-7-amide as substrate after 60 mins by fluorescence assay.
Data set [2] can be described thus: Cytotoxicity against human HS-Sultan cells after 72 hrs. In kind it is functional, cell-based.
The test system of another data set is HCT-116. As to the kind of experiment: Cytotoxicity against human HCT116 cells after 72 hrs. Type of data set: functional, cell-based. The note with it: HCT-116, 72 h.
Data set [3] can be described thus: Half life in TEAA buffer at 7.5 mM by RP-HPLC analysis. In kind it is physicochemical. The gist of the method: (§1)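 Water-soluble analogues incubated at 37 °C in 0.1 M TEAA buffer, pH 7.4, or in human AB serum. Compound remaining was followed over time by HPLC, and the half-life was derived. Buffer half-lives are given in hours and serum half-lives in minutes.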

Data set [4] is described as follows: Half life in human AB serum at 23 mM by RP-HPLC analysis. In kind it is ADME, cell-free. The gist of the method: as §1
Data set [5] is described as follows: Inhibition proteasome (unknown origin). On the set-up: species or system Homo sapiens.

A word on the IC50: it is the concentration that gives 50% inhibition. Higher therefore signals weaker potency. For the compound `CC[C@H](C)[C@@H]1C(=O)O[C@H]1C(=O)N[C@H]1C[C@H]1C[C@@H](CCc1ccccc1)NC(=O)[C@H](C)NC(=O)OCc1ccccc1`, the IC50 was 2600 nM with KB, 5.7 nM in data set [1] and 870 nM in data set [2].

`CC[C@H](C)[C@@H]1C(=O)O[C@H]1C(=O)N[C@H]1C[C@H]1C[C@@H](CCc1ccccc1)NC(=O)c1ccc2ccccc2c1`: the half-inhibitory concentration (IC50) in data set [1] came out at 33 nM. Still for that read-out and setting: next, `CC[C@H](C)[C@@H]1C(=O)O[C@H]1C(=O)N[C@H]1C[C@H]1C[C@@H](CCc1ccccc1)NC(=O)[C@H](C)NC(=O)c1ccc2ccccc2c1`: 10 nM. The same measure, in the same setting: next, `CC[C@H](C)[C@@H]1C(=O)O[C@H]1C(=O)N[C@H]1C[C@H]1[C@@H](C)[C@@H](CCc1ccccc1)NC(=O)[C@H](C)NC(=O)c1ccc2ccccc2c1`: 42 nM.

In the case of `CC[C@H](C)[C@@H]1C(=O)O[C@H]1C(=O)N[C@H]1C[C@H]1[C@@H](C)[C@@H](CCc1ccccc1)NC(=O)[C@H](C)NC(=O)OCc1ccccc1`, the IC50 in the data set on KB was found to be 1700 nM; in data set [1], 47 nM; in data set [2], 310 nM; in the data set with HCT-116 it was 630 nM. In turn, `CC[C@H](C)[C@@H]1C(=O)O[C@H]1C(=O)N[C@H]1C[C@H]1[C@@H](C)[C@@H](CCc1ccccc1)NC(=O)c1ccc2ccccc2c1` displayed a concentration for half-maximal inhibition (IC50) in data set [1] of 140 nM. On to `CC[C@H](C)[C@@H]1C(=O)O[C@H]1C(=O)N[C@H]1C[C@H]1[C@H](C)[C@@H](CCc1ccccc1)NC(=O)[C@H](C)NC(=O)OCc1ccccc1`, for which the IC50 in the data set with KB is more than 10000 nM; in data set [1], 280 nM; in data set [2], 1800 nM; in the data set on HCT-116, more than 10000 nM. In data set [1], `CC[C@H](C)[C@@H]1C(=O)O[C@H]1C(=O)N[C@H]1C[C@H]1[C@H](C)[C@@H](CCc1ccccc1)NC(=O)c1ccc2ccccc2c1` returned an IC50 of 750 nM. In data set [1], `CC[C@H](C)[C@@H]1C(=O)O[C@H]1C(=O)N[C@H]1C[C@H]1[C@H](C)[C@@H](CCc1ccccc1)NC(=O)[C@H](C)NC(=O)c1ccc2ccccc2c1` showed an IC50 of 630 nM. What is called half-life is the time in which the quantity being followed falls by half. Read a low half-life as fast loss. `CC[C@H](C)[C@@H]1C(=O)O[C@H]1C(=O)N[C@H]1C[C@H]1[C@@H](C)[C@@H](CCc1ccccc1)NC(=O)[C@H](C)N`: the half-life at 7500 µM in data set [3] is 14 h. Besides, in data set [4], the half-life at 23000 µM was 4.2 min. For `CC[C@H](C)[C@@H]1C(=O)O[C@H]1C(=O)N[C@H]1C[C@H]1[C@H](C)[C@@H](CCc1ccccc1)NC(=O)[C@H](C)N` the same measures were 21 h and 4.7 min. For `CC[C@H](C)[C@@H]1C(=O)O[C@H]1C(=O)N[C@H]1C[C@H]1C[C@@H](CCc1ccccc1)NC(=O)[C@H](C)N` (mixture of isomers) the same measures were 10 h and 2.3 min.

Consider `CC[C@H](C)[C@@H]1C(=O)O[C@H]1C(=O)N[C@H]1C[C@H]1C[C@H](NC(=O)[C@H](C)N)C(=O)O` [BELACTOSIN A], for which the 50% inhibitory concentration (IC50) in data set [1] is 1440 nM; in data set [5] it was 304 nM.
